Efflux pump inh: antifungal efflux pump inhibition, Nile Red retention; S. cerevisiae Candida pump triplex; inhibition, % at 10 µM; 330,000 compounds, 0.44% hits; AID 485275;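 active means plate passing quality check with inhibition over a set limit, or well fluorescence over plate mean plus 4 SD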;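 further: Nile Red retained in pooled yeast measured as flow cytometry median fluorescence; higher means more Nile Red kept so more efflux inhibition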
FN deposit inh: fibronectin deposition inhibition; 350,000 compounds, 0.086% hits; AH1F fibroblasts, Alexa488-fibronectin deposition fluorescence, overnight; inhibition, % at 12.6 µM;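 active means mean inhibition across replicates of 30% or more, regardless of how many single replicates reach that level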
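Material – AH1F fibroblast monolayer, labelled fibronectin deposition · Reagent – labelled fibronectin 24 nM · Timing – 1 h adhesion, overnight exposure · Measured by – fluorescence at 485 nm excitation, 525 nm emission · Read-out – inhibition of fibronectin deposition signal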
SR-BI HDL uptake: blocks mouse SR-BI lipid uptake from DiI-HDL; inhibition, % at 12.5 µM; ldlA[mSR-BI] CHO cells, DiI-HDL uptake fluorescence, 3 h; Q61009; 320,000 compounds, 0.96% hits;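 active means mean replicate inhibition of at least 70% and a set share of replicates each scoring 70 or more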
Target sequence (Q61009 whole entry, looked up): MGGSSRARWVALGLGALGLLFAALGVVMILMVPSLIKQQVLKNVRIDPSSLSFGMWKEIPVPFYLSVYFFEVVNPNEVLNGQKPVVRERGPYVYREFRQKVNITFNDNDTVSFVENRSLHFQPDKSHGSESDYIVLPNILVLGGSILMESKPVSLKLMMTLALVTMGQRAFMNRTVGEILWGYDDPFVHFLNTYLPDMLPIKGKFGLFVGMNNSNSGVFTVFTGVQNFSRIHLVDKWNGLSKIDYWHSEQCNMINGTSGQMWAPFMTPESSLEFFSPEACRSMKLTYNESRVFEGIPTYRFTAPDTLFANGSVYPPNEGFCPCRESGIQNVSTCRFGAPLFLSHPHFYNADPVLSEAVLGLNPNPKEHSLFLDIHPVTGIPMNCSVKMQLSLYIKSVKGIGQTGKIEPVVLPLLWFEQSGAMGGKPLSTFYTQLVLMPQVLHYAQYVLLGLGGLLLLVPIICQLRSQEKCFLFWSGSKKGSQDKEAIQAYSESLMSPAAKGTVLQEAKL
CaV13 ICDI inh: Disruptors of the CACNA1D IQ motif to Ca2+-dependent inactivation inhibitor domain association, primary screening, Förster resonance energy transfer in intact living …. inhibition, % at 12.3 µM. AID 743397. HEK cells, CFP/YFP FRET ICDI-IQ, plate reader, 10 min; percent FRET-ratio fall versus neutral wells. 340,000 compounds, 0.098% hits;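 active means mean replicate inhibition of at least 30% and at least 1% of replicates passing that level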
SR-BI DiI-HDL act: activators of SR-BI mediated HDL lipid uptake; CHO ldlA[mSR-BI] cells, DiI-HDL uptake fluorescence, 3 h; 100 = double the neutral-control signal; activation, % at 12.5 µM; 320,000 compounds, 0.096% hits;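 active means mean replicate activation of at least 60% and every replicate at or above 60%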
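Test system: SR-BI-overexpressing, LDLR-lacking CHO cells. Measured by: DiI fluorescence, bottom read. Medium: Ham's F12 with 0.5% BSA, HEPES 25 mM, pH 7.4. Timing: 3 h uptake period with compound, 37 °C.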
Each line names hits and unclear results; the compound was inactive in the other large screens. Shown are actives, neighbours in structure and some others; about 1.2% of the full set was active somewhere.

Cc1ccc(OC(=O)N(C)C[C@@H]2OCc3cn(nn3)CCCC(=O)N([C@H](C)CO)C[C@@H]2C)cc1	none (no result: Efflux pump inh, SR-BI HDL uptake, CaV13 ICDI inh, SR-BI DiI-HDL act)
CCC(=O)N1C(C(=O)NCc2ccc(OC)cc2)CSC1c1ccc(OC)cc1 (configuration not stated)	CaV13 ICDI inh 45
COC(=O)Cn1c2ccc(F)cc2c2nc(C)sc21	none
O=C(C[C@@H]1CC[C@@H]2[C@H](COC[C@@H](O)CN2Cc2cccc(-c3ccncc3)c2)O1)N1CCOCC1	none (no result: Efflux pump inh, SR-BI HDL uptake, CaV13 ICDI inh, SR-BI DiI-HDL act)
CCOc1cc(C(c2c(C)[nH][nH]c2=O)c2c(C)[nH][nH]c2=O)ccc1OCc1ccc([N+](=O)[O-])cc1	none
CCCSc1ccc([C@H]2N[C@@](CC(C)C)(C(=O)OC)[C@H]3C(=O)N(C)C(=O)[C@@H]23)cc1	SR-BI HDL uptake 74
CCC1CN(C(=O)NCc2ccc(C)cc2)c2cc(C)ccc2O1 (configuration not stated)	SR-BI HDL uptake 78
Cc1cccc(C)c1NC(=O)COC(=O)c1ccccc1Nc1ccccc1	SR-BI HDL uptake 82
COc1ccc(/C=C/C(=O)Nc2cccc(S(=O)(=O)N3CCOCC3)c2)cc1OC	none (no result: Efflux pump inh)
COc1cc(C(=O)NCC2CCCCC2)ccc1OCc1c(C)noc1C	none
Cc1cnnc2ccc3c(no[n+]3[O-])c12	none (no result: FN deposit inh)
COc1cccc(NC(=O)N(C)C[C@H]2Oc3cc(C#Cc4ccccc4)ccc3S(=O)(=O)N([C@@H](C)CO)C[C@H]2C)c1	none (no result: Efflux pump inh, SR-BI HDL uptake, CaV13 ICDI inh, SR-BI DiI-HDL act)
CCOC(=O)c1csc(NC(=O)c2ccc(OC)c(OC)c2)n1	SR-BI HDL uptake 77 (no result: FN deposit inh)
CCOc1cccc(C(=O)Nc2ccc(N(CC)CC)cc2)c1	FN deposit inh 30
COC(=O)c1ccc(C(=O)Nc2nc3cc(N)c(C)cc3s2)cc1	SR-BI HDL uptake 81
O=C(C[C@@H]1CC[C@H]2[C@@H](COC[C@H](O)CN2Cc2nccs2)O1)NCc1ccc(Oc2ccccc2)cc1	none (no result: Efflux pump inh, SR-BI HDL uptake, CaV13 ICDI inh, SR-BI DiI-HDL act)
CCCC#Cc1cnc2c(c1)C(=O)N([C@H](C)CO)C[C@@H](C)[C@H](CN(C)C(=O)Nc1ccccc1OC)O2	none (no result: Efflux pump inh, SR-BI HDL uptake, CaV13 ICDI inh, SR-BI DiI-HDL act)
COc1cc(OC)c(OC)cc1CNc1cc(C)ccc1OC	SR-BI HDL uptake 72 (no result: FN deposit inh)
Cc1cc(=O)oc2c1ccc1oc(/C(=N/O)c3ccccc3)c(C)c12	SR-BI DiI-HDL act 516 (no result: FN deposit inh)
COc1ccccc1C1C2=C(CC(C)(C)CC2=O)N(CC(=O)O)C2=C1C(=O)CC(C)(C)C2	CaV13 ICDI inh 36
CCOC(=O)C1CCN(C(=O)Nc2cccc(Cl)c2)CC1	none
O=C(Nc1cccc(-c2csc(Nc3cccc(C(F)(F)F)c3)n2)c1)c1cc([N+](=O)[O-])cc(C(F)(F)F)c1	SR-BI HDL uptake 107
COc1ccc(NC(=O)c2ccccc2NC(=O)c2ccco2)c(OC)c1	none (no result: FN deposit inh, CaV13 ICDI inh)
COCC(=O)Nc1ccc2c(c1)OC[C@@H](C)N(C(=O)c1ccccc1)C[C@H](C)[C@@H](OC)CN(C)C2=O	none (no result: Efflux pump inh, SR-BI HDL uptake, CaV13 ICDI inh, SR-BI DiI-HDL act)
O=C(C[C@@H]1CC[C@@H]2[C@H](COC[C@H](O)CN2S(=O)(=O)c2ccccc2)O1)NCCN1CCCC1	none (no result: Efflux pump inh, SR-BI HDL uptake, CaV13 ICDI inh, SR-BI DiI-HDL act)
Nc1c(-c2ccc(Cl)cc2)cnn1-c1cccc(C(F)(F)F)c1	SR-BI HDL uptake 77 (no result: FN deposit inh)
CCCCOc1ccc(C(=O)NCC(=O)N(C)CC(=O)Nc2ccc(N3CCOCC3)cc2)cc1	SR-BI HDL uptake 82
COC(=O)N1CCCc2cc(C)ccc21	none (no result: FN deposit inh, SR-BI HDL uptake, SR-BI DiI-HDL act)
CCCNC(=O)C[C@H]1CC[C@H]2[C@H](COc3ccc(NS(=O)(=O)CC)cc3C(=O)N2C)O1	none (no result: Efflux pump inh, SR-BI HDL uptake, CaV13 ICDI inh, SR-BI DiI-HDL act)
Cc1ccc(C)c2sc(NC(=O)c3ccc(N4C(=O)CCC4=O)cc3)nc12	SR-BI HDL uptake 79
CNC(=O)C[C@@H]1CC[C@@H]2[C@@H](COc3ccc(NS(=O)(=O)c4cccc(F)c4)cc3C(=O)N2C)O1	none (no result: Efflux pump inh, SR-BI HDL uptake, CaV13 ICDI inh, SR-BI DiI-HDL act)
COc1ccc(-c2c(-c3ccsc3)oc3ccc(N4CCOCC4)cc23)cc1	SR-BI HDL uptake 75
Cc1ccc(S(=O)(=O)Nc2ccc3c(c2)C(=O)N([C@H](C)CO)C[C@@H](C)[C@H](CN(C)S(=O)(=O)c2cn(C)cn2)OCCCC[C@@H](C)O3)cc1	none (no result: Efflux pump inh, SR-BI HDL uptake, CaV13 ICDI inh, SR-BI DiI-HDL act)
C[C@@H]1CN(C)C(=O)c2cccc(N)c2O[C@@H]1CN(C)C	none (no result: Efflux pump inh, SR-BI HDL uptake, CaV13 ICDI inh, SR-BI DiI-HDL act)
Cc1ccc(S(=O)(=O)Nc2ccc3c(c2)C(=O)N([C@@H](C)CO)C[C@H](C)[C@H](CN(C)C)O3)cc1	none (no result: Efflux pump inh, SR-BI HDL uptake, CaV13 ICDI inh, SR-BI DiI-HDL act)
O=C(Nc1ccc(-c2csc(Nc3ccc(Cl)cc3)n2)cc1)c1cccc(C(F)(F)F)c1	none (no result: SR-BI HDL uptake, SR-BI DiI-HDL act)
